1 compound from ChEMBL document CHEMBL1255392, “Pharmacokinetics of acyclovir and its metabolites in cerebrospinal fluid and systemic circulation after administration of high-dose valacyclovir in subjects with normal and impaired renal function” (Antimicrob Agents Chemother, 2010) can be followed below.

In data set [1] the test system is Homo sapiens. In words: Tmax in human systemic circulation with normal renal function assessed as CMMG level at 2000 mg, po every 6 hrs measured after fifth dose by LC/MS. It is filed as ADME, organism-based. Conditions: in vivo. In short, it runs like this: (§1)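 Six volunteers with normal renal function fasted from 8 h before to 2 h after the fifth dose. Intrathecal-catheter CSF and venous blood were sampled at 0–8 h and stored at −70°C. Noncompartmental Cmax, tmax and AUCτ (0–6 h) were derived; Cavg = AUCτ/τ.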

For data set [2], the system named is Homo sapiens. In words: Ratio of Cmax in human CSF to Cmax in human plasma with normal renal function assessed as CMMG level at 2000 mg, po every 6 hrs measured after fifth dose by LC/MS. Format: ADME, organism-based. A digest of the protocol: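 For each normal-renal-function subject, the metabolite CSF Cmax was divided by the serum Cmax from samples taken 0–8 h after the fifth dose. Both were measured by LC/MS with isotope-labelled internal standards, and the ratio is given as mean ± SD.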

The test system of data set [3] is Homo sapiens. The data set can be described thus: Tmax in human CSF with normal renal function assessed as CMMG level at 2000 mg, po every 6 hrs measured after fifth dose by LC/MS. As to conditions: in vivo. It is filed as ADME, organism-based, Cerebrospinal fluid. In short, it runs like this: as §1
Data set [4] concerns Homo sapiens. The data set can be described thus: AUC (0 to 6 hrs) in human systemic circulation with normal renal function assessed as CMMG level at 2000 mg, po every 6 hrs measured after fifth dose by LC/MS. Format: ADME, organism-based, Plasma. More on the design: dose 2000 mg, time < 6 hr, route oral. As to conditions: in vivo. A digest of the protocol:
as §1

Data set [5] relates to Homo sapiens. The data set can be described thus: AUC (0 to 12 hrs) in human CSF with chronic kidney disease assessed as CMMG level at 1500 mg, po every 12 hrs measured after fifth dose by LC/MS. Conditions: in vivo. Format: ADME, organism-based. More on the design: time < 12 hr, dose 1500 mg, route oral. In short, it runs like this:
(§2)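 Three CKD adults (CrCl ~15–30 ml/min) fasted around the final dose. Lumbar intrathecal catheter CSF and EDTA venous blood were taken predose and at 0.5–8 h plus 12 h, then stored at −70°C. Metabolites in serum/CSF were measured by SPE with isotope-labelled internal standards, reversed-phase HPLC and positive-ion MRM MS.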

The subject of data set [6] is Homo sapiens. In words: Cmax in human CSF with normal renal function assessed as CMMG level at 2000 mg, po every 6 hrs measured after fifth dose by LC/MS. Format: ADME, organism-based, Cerebrospinal fluid. Details: dose 2000 mg, route oral. As to conditions: in vivo. A digest of the protocol: as §1
In data set [7] the test system is Homo sapiens. The data set can be described thus: Cmax in human systemic circulation with normal renal function assessed as CMMG level at 2000 mg, po every 6 hrs measured after fifth dose by LC/MS. Format: ADME, organism-based. Details: dose 2000 mg, route oral. Conditions: in vivo. In short, it runs like this:
as §1

Data set [8] concerns Homo sapiens. The data set can be described thus: Ratio of Cmax in human CSF to Cmax in human plasma with chronic kidney disease assessed as CMMG level at 1500 mg, po every 12 hrs measured after fifth dose by LC/MS. It is filed as ADME, organism-based.
In data set [9] the test system is Homo sapiens. The data set can be described thus: Cmax in human systemic circulation with chronic kidney disease assessed as CMMG level at 1500 mg, po every 12 hrs measured after fifth dose by LC/MS. It is filed as ADME, organism-based. More on the design: dose 1500 mg, route oral. Conditions: in vivo. In short, it runs like this:
as §2

Data set [10] relates to Homo sapiens. The data set can be described thus: Drug level in human plasma with chronic kidney disease assessed as CMMG level at 1500 mg, po every 12 hrs measured after fifth dose by LC/MS. Format: ADME, organism-based. Conditions: in vivo, read-out: Drug uptake. A digest of the protocol: as §2
In data set [11] the test system is Homo sapiens. The data set can be described thus: Tmax in human CSF with chronic kidney disease assessed as CMMG level at 1500 mg, po every 12 hrs measured after fifth dose by LC/MS. As to conditions: in vivo. Format: ADME, organism-based, Cerebrospinal fluid. In short, it runs like this: as §2
Data set [12] relates to Homo sapiens. The data set can be described thus: Drug level in human CSF with normal renal function assessed as CMMG level at 2000 mg, po every 6 hrs measured after fifth dose by LC/MS. Format: ADME, organism-based. Conditions: in vivo, read-out: Drug uptake. In short, it runs like this: as §1
For data set [13], the system named is Homo sapiens. The data set can be described thus: Cmax in human CSF with chronic kidney disease assessed as CMMG level at 1500 mg, po every 12 hrs measured after fifth dose by LC/MS. Format: ADME, organism-based, Cerebrospinal fluid. More on the design: dose 1500 mg, route oral. As to conditions: in vivo. In short, it runs like this:
as §2

In data set [14] the test system is Homo sapiens. In words: Drug level in human CSF with chronic kidney disease assessed as CMMG level at 1500 mg, po every 12 hrs measured after fifth dose by LC/MS. Format: ADME, organism-based. As to conditions: in vivo, read-out: Drug uptake. In short, it runs like this: as §2
The subject of data set [15] is Homo sapiens. The data set can be described thus: Drug level in human plasma with normal renal function assessed as CMMG level at 2000 mg, po every 6 hrs measured after fifth dose by LC/MS. It is filed as ADME, organism-based. Conditions: in vivo, read-out: Drug uptake. In short, it runs like this: as §1
Data set [16] deals with Homo sapiens. The data set can be described thus: AUC (0 to 6 hrs) in human CSF with normal renal function assessed as CMMG level at 2000 mg, po every 6 hrs measured after fifth dose by LC/MS. It is filed as ADME, organism-based. Conditions: in vivo. More on the design: time < 6 hr, dose 2000 mg, route oral. In short, it runs like this: as §1
Data set [17] relates to Homo sapiens. The data set can be described thus: AUC (0 to 12 hrs) in human systemic circulation with chronic kidney disease assessed as CMMG level at 1500 mg, po every 12 hrs measured after fifth dose by LC/MS. Format: ADME, organism-based. Details: dose 1500 mg, time < 12 hr, route oral. As to conditions: in vivo. In short, it runs like this: as §2
The subject of data set [18] is Homo sapiens. In words: Tmax in human systemic circulation with chronic kidney disease assessed as CMMG level at 1500 mg, po every 12 hrs measured after fifth dose by LC/MS. Format: ADME, organism-based. Conditions: in vivo. A digest of the protocol: as §2

In general, Tmax refers to the time from dosing to the highest level. The AUC is concentration integrated over time. What is called Cmax is the maximum level reached in the sampled fluid or tissue. Turning to `Nc1nc2c(ncn2COCC(=O)O)c(=O)[nH]1`, the Tmax in the data set on Homo sapiens [1] turned out to be 3.3 h; with Homo sapiens [3], 1.8 h; in the data set on Homo sapiens [11], 6.7 h; with Homo sapiens [18], 4.3 h. Moreover, the Ratio in the data set on Homo sapiens [2] and with Homo sapiens [8] was 0.025 in each case. In addition, the AUC with Homo sapiens [4] came out at 17 µM·h; in the data set with Homo sapiens [5], 3.8 µM·h; with Homo sapiens [16] it was 0.42 µM·h; with Homo sapiens [17], 148 µM·h. Also, the Cmax with Homo sapiens [6] was 95 nM; with Homo sapiens [7], 4100 nM; in the data set on Homo sapiens [9] it was 15000 nM; with Homo sapiens [13], 370 nM. Besides, the concentration with Homo sapiens [10] is 12000 nM; in the data set with Homo sapiens [12], 70 nM; in the data set with Homo sapiens [14], 310 nM; with Homo sapiens [15], 2900 nM.
